Molecular target: T1, NR2F6 (Mus musculus, UniProt P43136)
T1 sequence (P43136 1-390): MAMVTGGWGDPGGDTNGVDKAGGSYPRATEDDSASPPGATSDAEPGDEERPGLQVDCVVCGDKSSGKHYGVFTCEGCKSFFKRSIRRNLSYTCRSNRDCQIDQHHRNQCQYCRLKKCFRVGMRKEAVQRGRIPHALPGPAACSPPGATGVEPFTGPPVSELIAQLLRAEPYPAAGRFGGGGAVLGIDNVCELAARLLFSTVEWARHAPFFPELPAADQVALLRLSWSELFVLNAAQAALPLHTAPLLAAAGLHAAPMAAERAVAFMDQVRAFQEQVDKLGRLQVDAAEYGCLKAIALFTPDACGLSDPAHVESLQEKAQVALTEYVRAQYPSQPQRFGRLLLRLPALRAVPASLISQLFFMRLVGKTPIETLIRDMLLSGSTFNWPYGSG
Assay: NR2F6/Il17a luciferase assay in transiently transfected HEK293 cells
Format: cell-based
Settings: Maxcyte transfected HEK293 cells, 384-well format, Troglitazone 62.5uM
Method in brief: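 HEK293 cells grown in DMEM with 10% heat-inactivated FBS and 1% penicillin-streptomycin, harvested at 70% confluency, and resuspended in electroporation buffer at 1×10^8 cells/mL. Il17a::luc plus NR2F6 or empty vector was electroporated with DNA amount titrated, then recovered 5 h at 37 °C. Luciferase was read with positive control versus untreated samples.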

- NR2F6's repressive transcriptional response (Il17a luciferase signal): further enhanced
SMILES: Cc1c(C)c2c(c(C)c1O)CCC(C)(COc1ccc(CC3SC(=O)NC3=O)cc1)O2 (stereo not shown) [Troglitazone]
